Results: PMC8842656 (Journal of Experimental Pharmacology, 2022)
Where two headings read alike, the source gives them in different places.

Experiments:
[1] = oral dose of 2g/kg; cited from earlier work
[2] = humans, cited from earlier work
Sprague-Dawley (SD) rats [3] = experiment: 5-day maximum tolerated dose; assay type: in vivo, rat
Method in brief: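 Thirty Sprague-Dawley rats, 60–65 days old (276–300 g), viral-antibody free, formed 5 groups of 3 males and 3 females. They received 2% carboxymethylcellulose vehicle or test compound suspended in it at 50, 100, 500 or 1000 mg/kg/day by oral gavage once daily for 5 days. Mortality, body weight and food intake were monitored. Terminal hematology, clinical chemistry and necropsy followed, with control and high-dose organs sectioned. Two-tailed Student's t-test, p<0.05.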

Sprague-Dawley (SD) rats [4] = experiment: 28-day toxicology evaluation within long-term PK study, oral gavage once daily; assay type: in vivo, rat; settings: 100 mg/kg/day oral
Method in brief: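 Male and female Sprague-Dawley rats, 6–8 weeks old (250–350 g), 3+3 per group, received 2% carboxymethylcellulose vehicle or test compound suspended in it at 100 mg/kg/day by oral gavage for 28 days. Adverse events, body weight and daily food intake were tracked. Terminal hematology and serum biochemistry, gross necropsy, and histopathology of heart, lungs, liver, kidney, spleen and colon followed. Two-tailed Student's t-test versus vehicle, p<0.05.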

Long-term = assay type: in vivo, rat; settings: 100 mg/kg/day oral, day 28
Method in brief: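 Sprague-Dawley rats (3 males and 3 females) were dosed with test compound by oral gavage at 100 mg/kg/day for 28 days, suspended in 2% carboxymethylcellulose. On day 28 the animals were anesthetized and blood was sampled from 5 min to 24 h after dosing. Compound was quantified by LC/MS/MS, and Cmax and Tmax were taken from the mean (n=6) concentration-time profile.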

[5] = Single dose pharmacokinetic study, oral gavage, blood by LC/MS/MS; assay type: in vivo, rat
Method in brief: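 Two groups of 6 Sprague-Dawley rats (3 males and 3 females each), 6–8 weeks old, received a single oral gavage of test compound at 500 or 1000 mg/kg, suspended in 2% carboxymethylcellulose. Blood was drawn at 5, 10, 15, 30, 45 min and 1, 2, 4, 6, 24 h. Compound was measured by LC/MS/MS, and t1/2, Tmax and Cmax were derived from mean (n=6) profiles.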

[6] = 500 mg/kg oral and 20 mg/kg i.v., blood at 2 and 6 hours; cited from earlier work
[7] = test system: LPS-induced experimental periodontal disease; settings: rats, oral, 28 days, doses 0, 1, 5, 10 and 30 mg/kg; cited from earlier work
[8] = 50-1000 mg/kg/day oral, 5 days, both sexes
[9] = 28-Day PK Study, compared to placebo-treated controls

COc1cc(C=CC(=O)CC(=O)C=Cc2ccc(O)c(OC)c2)ccc1O [curcumin, 1,7-bis-(4-hydroxy-3-methoxyphenyl)-1,6-heptadiene-3,5-dione]
Cmax [1]: 1350 ± 230 ng/mL | Time of Cmax [1]: 0.75 h | Cmax in serum ([2]; oral dose of 10 g/kg): 50.5 ng/mL | Time of Cmax ([2]; oral dose of 10 g/kg): 4 h | Cmax in serum ([2]; oral dose of 12 g/kg): 57.6 ng/mL | Time of Cmax ([2]; oral dose of 12 g/kg): 2 h

O=C(/C=C/c1ccc(O)cc1)C(C(=O)/C=C/c1ccc(O)cc1)C(=O)Nc1ccccc1 [CMC2.24]
Daily food consumption and adverse events (Sprague-Dawley (SD) rats [3]; [8]): no difference | Mean body weight vs placebo treated controls (Sprague-Dawley (SD) rats [3]; [8]): did not show significant differences | Highest dose found safe (MTD not demonstrated) (Sprague-Dawley (SD) rats [3]; oral, one week of treatment): ≥ 1000 mg/kg | Adverse events (Sprague-Dawley (SD) rats [4]; 28 days): no adverse events were reported | Mean body weight vs placebo treated controls (Sprague-Dawley (SD) rats [4]; 28 days, both sexes): no significant differences | Hematological & Serological parameters (Sprague-Dawley (SD) rats [4]; [9]): No change observed | Histology of organs (Heart, Lungs, Spleen, Liver, Kidney, Colon) (Sprague-Dawley (SD) rats [4]; [9]): Normal Histology Observed | Peak blood concentration (Cmax) (Long-term): 0.2 ng/mL | Tmax (Long-term): 4 h | Serum half-life ([5]; oral administration): 10 h | Cmax in blood ([5]; single oral dose 500 mg/kg): 8 ng/mL | Tmax ([5]; single oral dose 500 mg/kg): 0.75 h | Cmax in blood ([5]; single oral dose 1000 mg/kg): 6.7 ng/mL | Tmax ([5]; single oral dose 1000 mg/kg): 0.75 h | Bioavailability based on blood analysis [6]: poor bioavailability | Minimum effective dose to inhibit inflammation and alveolar bone resorption [7]: 1 mg/kg/day
